Mdm2-MdmX inh – human Mdm2/MdmX binding inhibition; actives 3% (n = 330,000); SaOS-2 split-luciferase Mdm2/MdmX complementation, luminescence; O15151+Q00987; inhibition, % at 8 µM;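 active = inhibition of at least 50% at 8 µM in the primary screen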
XBP1 UPR activ – adaptive UPR (XBP1) activation; CHO-XBP1 luciferase reporter, IRE1-XBP1 UPR activation, luminescence; percent of tunicamycin response, DMSO as zero; activation, % at 20 µM; actives 0.33% (n = 330,000); AID 463104;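 active = versus positive control, 20 µM dose yields 30% or more activation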;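 also: 100% = tunicamycin at 10 µg/mL and 0% = DMSO only wells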
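incubation = overnight seeding at 37 °C, 6 h compound treatment at 37 °C | assay system = CHO-XBP1 cells stably carrying IRE1-XBP1-driven luciferase reporter | input = 1000 cells per well | detection = luciferase luminescence | dosing = single point, 20 µM final compound, 1% DMSO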
Apaf1 inhib – human Apaf-1 inhibition; reconstituted apoptosome caspase-3 activity, DEVD-Rh110 fluorescence; inhibition, % at 20 µM; actives 0.71% (n = 330,000); AID 489030; active = inhibition of at least 40% at 20 µM;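 also: plate controls were DMSO wells for no effect and DEVD-CHO caspase inhibitor wells for full effect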
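Assay system: Apoptosome proteins | Medium: pH 7.5 Hepes buffer with CHAPS, BSA, DTT | Also added: Cytochrome c and DEVD-Rh110 substrate | Times: 30 min plus 50 min, RT | Detection: Rhodamine 110 fluorescence at Ex 480/Em 540 nm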
UBC13 polyUb – human UBC13 polyubiquitination inhibition; P61088; UBC13 polyubiquitin chain formation, TR-FRET; inhibition, % at 20 µM; actives 0.47% (n = 330,000); AID 485273; in the data active = inhibition above about 45%, passing the limit was not always enough; inconclusive = no clear call, values can overlap the other calls
Target sequence (P61088 whole entry, looked up): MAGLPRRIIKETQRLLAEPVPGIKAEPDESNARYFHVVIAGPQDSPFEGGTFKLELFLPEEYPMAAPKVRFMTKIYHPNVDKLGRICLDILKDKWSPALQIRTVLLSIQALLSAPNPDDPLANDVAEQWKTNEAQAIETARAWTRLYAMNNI
CHOP UPR activ – activators of apoptotic arm of unfolded protein response (CHOP); CHO-CHOP luciferase reporter, UPR activation, luminescence; percent of tunicamycin response over DMSO baseline; activation, % at 10 µM; actives 0.34% (n = 330,000); AID 449763;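 active = at 10 µM dose, activation of 40% or more, normalized to positive control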;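 also: 100% = tunicamycin at 10 µg/mL and 0% = DMSO alone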
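Dosing – one dose, 10 µM in 0.5% DMSO · System – CHO-CHOP cells, stable luciferase reporter of PERK-eIF2a-CHOP signalling · Input – 500 cells/well · Control set – tunicamycin 10 µg/mL final as positive, DMSO-only wells as negative · Timing – 6 h compound treatment, 37 °C · Measure – % activation vs tunicamycin · Technique – luminescence read with Steady-Glo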
Casp3 counter – counter-screen for UBC13 inhibitors: human caspase-3 inhibition; inhibition, % at 20 µM; shares compounds with UBC13 polyUb; Recombinant caspase-3, Caspase-Glo 3/7 luminescence, 60 min; actives 4% (n = 1,400);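 active = mean inhibition across replicates above about 26%, limit read from the data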;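 also: plate controls were DMSO with caspase-3 for no effect and DMSO wells lacking enzyme for full effect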
Target sequence (P42574 whole entry, looked up): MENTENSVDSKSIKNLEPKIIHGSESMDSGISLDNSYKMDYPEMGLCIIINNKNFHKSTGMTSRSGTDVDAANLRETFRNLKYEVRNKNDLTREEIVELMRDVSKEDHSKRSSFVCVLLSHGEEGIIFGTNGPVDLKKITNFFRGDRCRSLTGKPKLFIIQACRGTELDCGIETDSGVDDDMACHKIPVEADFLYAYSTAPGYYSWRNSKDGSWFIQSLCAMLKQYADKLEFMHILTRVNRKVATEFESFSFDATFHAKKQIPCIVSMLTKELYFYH
UBC13 confirm – human UBC13 polyubiquitin inhibition, confirmed; actives 68% (n = 1,400); shares compounds with UBC13 polyUb; UBC13 polyubiquitination, TR-FRET, biochemical; inhibition, % at 10 µM; in the data active = inhibition above about 45%; inconclusive = no clear call, values can overlap the other calls
Active calls of the source: *; u = inconclusive; x = no result shown. An excerpt weighted towards active compounds, which were near 4.1% of everything screened.

SMILES | Mdm2-MdmX inh | XBP1 UPR activ | Apaf1 inhib | UBC13 polyUb | CHOP UPR activ | Casp3 counter | UBC13 confirm
O=C(OCc1nc2scc(-c3ccccc3)c2c(=O)[nH]1)c1cc([N+](=O)[O-])ccc1Cl | 39 | -1 | 22 | 46* | 1 | 2 | -3
O=C1CC(=O)Nc2cc(S(=O)(=O)N3CCN(c4ccc([N+](=O)[O-])cc4)CC3)ccc2N1 | -5 | -4 | 1 | 1 | 1 | x | x
COc1ccc(CCN(C)C(=O)CSc2nc3ncc(Cl)cc3[nH]2)cc1OC | 5 | 3 | 9 | -6 | 2 | x | x
O=C(C1CCCN(S(=O)(=O)c2ccccc2)C1)N1CCN(c2ccccc2)CC1 (stereo unspecified) | 1 | -6 | 13 | -3 | 2 | x | x
O=c1c2cc(NC(=S)NCCCN3CCC(Cc4ccccc4)CC3)ccc2nc2n1CCCCC2 | 48 | 0 | -1 | 51* | 0 | 4 | 85*
COc1ccc(-n2c(N)c(Br)c(=O)[nH]c2=O)cc1 | 13 | 0 | -22 | 5 | -1 | x | x
CN(C)CCC(=O)C(Cc1ccccc1)c1ccccc1 (stereo unspecified) | 19 | -5 | -17 | 47* | 4 | 4 | 40
CCCOc1ccc(/C=N/NC(=O)CSCc2ccc([N+](=O)[O-])cc2)cc1OCC | 0 | 0 | 13 | 90* | 1 | -4 | 93*
COCCCn1c(N)c(-c2nc3ccccc3n2C)c2nc3ccccc3nc21 | 21 | 1 | -2 | 62* | 5 | -1 | 59*
NC(=O)c1cc([N+](=O)[O-])ccc1NCCN1C(=O)c2ccccc2C1=O | -9 | 0 | 3 | -8 | 0 | x | x
CCOC(=O)CCCSc1nnc(CCCCCN2C(=O)c3cccc4cccc(c34)C2=O)o1 | -5 | 1 | 29 | 53* | 1 | -2 | 42
COc1ccc(-c2nc3ccccc3[nH]2)cc1 | -67 | -5 | -27 | 6 | -4 | x | x
C=CCNC(=S)Nc1sc2c(c1C(=O)OCC)CCN(C(=O)OCC)C2 | 5 | -3 | 15 | 50* | 0 | 3 | u
Cc1ccc(C)c(N2CCN(C(=S)Nc3ccc4nc(N5CCN(C)CC5)cc(C)c4c3)CC2)c1 | 32 | 5 | 7 | 49* | 1 | 0 | 73*
CCOC(=O)Cc1cc(=O)[nH]c(Nc2nc3ccccc3o2)n1 | 15 | 4 | -7 | 82* | 1 | 45* | 93*
C#CCOCCOCCOCCNc1nc(N2CCN(C(=O)[C@H](Cc3ccc(O)cc3)n3cc([C@@H](N)C(C)CC)nn3)CC2)nc(N2CCN(C(=O)[C@H](Cc3cc4ccccc4[nH]3)n3cc([C@@H](N)C(C)CC)nn3)CC2)n1 (stereo partly specified) | 6 | -4 | 33 | 77* | 1 | -2 | 66*
COc1ccc(-c2cc3ccccc3s2)cc1[C@H]1[C@H]2C=CC[C@@H](C)[C@@H]2C(=O)N1Cc1ccccc1 | -50 | 0 | 1 | 48* | 7 | 60* | 34
O=C(Nc1ccc(N2CCOCC2)c(S(=O)(=O)Nc2cc(Cl)ccc2Cl)c1)c1cccnc1 | 24 | 0 | 2 | -10 | -3 | x | x
CCOc1ccc(C(C)NC(=O)CCC(=O)O)cc1 (stereo unspecified) | 18 | -4 | -4 | 15 | 1 | x | x
Cc1cc(NC(=O)Cn2c(=O)n(CCCCC(=O)NC3CCN(Cc4ccccc4)CC3)c(=O)c3ccccc32)n[nH]1 | 2 | 1 | -11 | 52* | -1 | -2 | 48*
Cc1ccc2cc3cc(C(=O)NCCCN4CCCC4=O)oc3nc2c1 | 5 | 1 | -11 | 7 | 1 | x | x
O=S1(=O)CCOCCCN1Cc1ccccc1 | -21 | 0 | -3 | 3 | 4 | x | x
COc1ccccc1/C=N/NC(=O)COCC(=O)N/N=C/c1ccccc1OC | 7 | -4 | 0 | 5 | -1 | x | x
CCOc1ccc(N2C(=O)C3C(c4ccccc4)=NN(c4ccccc4)C3C2=O)cc1 (stereo unspecified) | 2 | -2 | 4 | 56* | 0 | -4 | 39
CN(CC(=O)Nc1ccc(Cl)c(C(F)(F)F)c1)C(=O)CCN1C(=O)C2CC=CCC2C1=O (stereo unspecified) | 18 | -4 | 19 | 1 | 1 | x | x
SMILES | Mdm2-MdmX inh | XBP1 UPR activ | Apaf1 inhib | UBC13 polyUb | CHOP UPR activ | Casp3 counter | UBC13 confirm
C#CCOCCOCCOCCNc1nc(N2CCN(C(=O)[C@H](Cc3cc4ccccc4[nH]3)n3cc([C@@H](N)C(C)CC)nn3)CC2)nc(N2CCN(C(=O)[C@H](Cc3cc4ccccc4[nH]3)n3cc([C@@H](N)Cc4ccc(O)cc4)nn3)CC2)n1 (stereo partly specified) | -24 | -4 | 60* | 124* | 1 | -2 | 119*
Clc1ccc2nc(-c3ccc4c(c3)OCO4)cn2c1 | -5 | -4 | -7 | 12 | -7 | x | x
CCOC(=O)c1c(C)[nH]c(C2=NNC(=NC3CC3)SC2)c1C | 40 | -11 | 3 | 77* | -7 | 73* | 101*
CC(=O)Nc1ccc(S(=O)(=O)NNC(=O)C(=O)NNc2ccccn2)cc1 | 16 | -4 | -12 | 58* | 1 | 3 | 95*
C#CCOCCOCCOCCNc1nc(N2CCOCC2)nc(N2CCN(C(=O)[C@H](CCCN=C(N)N)n3cc(C(N)[C@@H](C)CC)nn3)CC2)n1 (stereo partly specified) | 7 | 1 | 25 | 30 | 0 | x | x
O=C(NCCc1ccccc1)C(=O)NCC1CCCN1S(=O)(=O)c1ccccc1 (stereo unspecified) | 44 | -1 | 12 | 2 | -1 | x | x
Nc1c(Cl)ncnc1N/N=C/c1ccncc1 | 14 | -1 | -28 | -5 | -1 | x | x
CC(=O)Nc1ccc(Nc2cc(C)nc3ccccc23)cc1 | 18 | -3 | -3 | -8 | -2 | x | x
CC1=N/C(=C\c2ccc([N+](=O)[O-])cc2)C(=O)N1c1ccc(F)cc1F | 8 | -1 | 14 | -15 | 2 | x | x
CCOC(=O)Cc1n[nH]c(=O)c2ccccc12 | 18 | 0 | -2 | 9 | -1 | x | x
CN1CCN(c2ccc(S(=O)(=O)N3CCCCC3)cc2NC(=O)/C=C/c2ccc(OC(F)F)cc2)CC1 | 39 | 0 | 29 | 21 | 4 | x | x
O=C(CSc1nc2ccsc2c(=O)n1Cc1ccccc1)NCC1CCCO1 (stereo unspecified) | 7 | 0 | 3 | 55* | 3 | -2 | 58*
CCCCN(CC)CCNC(=O)c1cc2c(=O)n(C)c3ccccc3c2s1 | 37 | 4 | 5 | 70* | 1 | -4 | 80*
Cc1ccc(C(=O)N2CCCCC2)cc1S(=O)(=O)N1CCOCC1 | 10 | -2 | 2 | -5 | -2 | x | x

Bioassay records from PubChem.
